Active and inactive are the calls of the source. The rule behind the calls is not given here.
Key:
Histone deacetylase 8 = biological target: T1, Histone deacetylase 8 (Homo sapiens, UniProt Q9BY41); assay: Inhibition of recombinant human HDAC8
T1 sequence (Q9BY41 whole entry): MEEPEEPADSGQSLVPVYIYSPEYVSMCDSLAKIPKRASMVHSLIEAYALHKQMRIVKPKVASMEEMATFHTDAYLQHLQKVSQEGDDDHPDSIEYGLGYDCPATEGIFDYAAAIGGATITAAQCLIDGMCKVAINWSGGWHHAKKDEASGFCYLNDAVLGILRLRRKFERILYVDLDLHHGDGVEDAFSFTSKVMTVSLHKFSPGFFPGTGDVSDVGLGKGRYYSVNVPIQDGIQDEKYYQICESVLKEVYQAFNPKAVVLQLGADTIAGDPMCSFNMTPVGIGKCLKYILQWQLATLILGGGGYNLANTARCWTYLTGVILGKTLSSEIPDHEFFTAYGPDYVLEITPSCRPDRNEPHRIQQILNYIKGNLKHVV

Histone deacetylase [1] = assay: Inhibition of HDAC in human Cal27 cells; assay type: cell-based; details: cal-27
A2780 = assay: Cytotoxicity against human A2780 cells assessed as reduction in cell viability by MTT assay; assay type: functional, cell-based
Histone deacetylase [2] = assay: Inhibition of HDAC in human A2780 cells; assay type: cell-based
[3] = biological target: T2, Protein deacetylase HDAC6 (Homo sapiens, UniProt Q9UBN7); assay: Inhibition of recombinant human HDAC6
T2 sequence (Q9UBN7 whole entry): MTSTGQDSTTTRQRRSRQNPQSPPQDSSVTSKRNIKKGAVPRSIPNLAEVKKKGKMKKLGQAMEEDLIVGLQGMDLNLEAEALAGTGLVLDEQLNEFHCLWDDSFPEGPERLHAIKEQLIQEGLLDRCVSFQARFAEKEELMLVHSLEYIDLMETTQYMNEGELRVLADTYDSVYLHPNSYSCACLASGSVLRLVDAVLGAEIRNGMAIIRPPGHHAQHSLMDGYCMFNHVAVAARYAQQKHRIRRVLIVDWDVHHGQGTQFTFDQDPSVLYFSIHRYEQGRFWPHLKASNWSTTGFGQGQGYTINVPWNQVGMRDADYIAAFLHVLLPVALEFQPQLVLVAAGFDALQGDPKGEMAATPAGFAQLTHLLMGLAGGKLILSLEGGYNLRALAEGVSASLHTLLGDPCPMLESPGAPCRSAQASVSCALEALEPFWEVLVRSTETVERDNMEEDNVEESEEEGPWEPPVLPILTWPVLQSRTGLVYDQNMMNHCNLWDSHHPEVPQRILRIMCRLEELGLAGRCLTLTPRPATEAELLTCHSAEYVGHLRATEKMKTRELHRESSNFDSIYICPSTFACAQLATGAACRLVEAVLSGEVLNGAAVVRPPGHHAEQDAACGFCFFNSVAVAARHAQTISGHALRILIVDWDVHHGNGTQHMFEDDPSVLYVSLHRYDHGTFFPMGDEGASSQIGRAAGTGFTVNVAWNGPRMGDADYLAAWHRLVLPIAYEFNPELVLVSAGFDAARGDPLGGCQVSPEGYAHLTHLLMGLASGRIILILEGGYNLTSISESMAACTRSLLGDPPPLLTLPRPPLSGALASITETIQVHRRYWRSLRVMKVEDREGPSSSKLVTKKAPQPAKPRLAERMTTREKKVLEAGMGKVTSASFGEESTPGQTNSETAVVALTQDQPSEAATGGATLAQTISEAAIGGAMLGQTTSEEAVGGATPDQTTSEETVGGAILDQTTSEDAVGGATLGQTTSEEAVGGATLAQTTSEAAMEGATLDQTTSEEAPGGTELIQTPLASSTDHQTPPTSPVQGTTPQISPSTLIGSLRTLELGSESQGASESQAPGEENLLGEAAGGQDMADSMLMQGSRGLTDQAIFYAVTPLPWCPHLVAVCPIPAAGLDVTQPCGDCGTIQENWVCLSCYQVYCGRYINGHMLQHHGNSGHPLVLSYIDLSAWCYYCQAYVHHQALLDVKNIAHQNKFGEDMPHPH

CAL-27 [4] = assay: Cytotoxicity against human CAL27 cells assessed as reduction in cell viability by MTT assay; assay type: functional, cell-based
Histone deacetylase 2 = Histone deacetylase 2 (Homo sapiens, UniProt Q92769); assay: Inhibition of recombinant human HDAC2
Chain of Histone deacetylase 2 (Q92769 whole entry): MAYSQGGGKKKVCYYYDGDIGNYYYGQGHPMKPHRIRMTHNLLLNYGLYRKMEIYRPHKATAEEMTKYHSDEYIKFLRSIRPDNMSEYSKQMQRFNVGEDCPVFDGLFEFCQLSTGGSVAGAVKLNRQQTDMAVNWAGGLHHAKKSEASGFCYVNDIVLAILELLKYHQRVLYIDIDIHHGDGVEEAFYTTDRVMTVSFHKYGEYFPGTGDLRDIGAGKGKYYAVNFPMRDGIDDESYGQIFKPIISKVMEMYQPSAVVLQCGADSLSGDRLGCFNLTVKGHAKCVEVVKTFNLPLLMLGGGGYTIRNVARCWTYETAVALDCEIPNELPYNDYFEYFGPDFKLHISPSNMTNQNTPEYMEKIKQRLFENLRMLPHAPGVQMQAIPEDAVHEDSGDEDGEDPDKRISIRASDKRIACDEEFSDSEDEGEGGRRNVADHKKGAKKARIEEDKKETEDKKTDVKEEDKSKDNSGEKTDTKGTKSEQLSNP

Histone deacetylase 4 = Histone deacetylase 4 (Homo sapiens, UniProt P56524); assay: Inhibition of recombinant human HDAC4
Chain of Histone deacetylase 4 (P56524 whole entry): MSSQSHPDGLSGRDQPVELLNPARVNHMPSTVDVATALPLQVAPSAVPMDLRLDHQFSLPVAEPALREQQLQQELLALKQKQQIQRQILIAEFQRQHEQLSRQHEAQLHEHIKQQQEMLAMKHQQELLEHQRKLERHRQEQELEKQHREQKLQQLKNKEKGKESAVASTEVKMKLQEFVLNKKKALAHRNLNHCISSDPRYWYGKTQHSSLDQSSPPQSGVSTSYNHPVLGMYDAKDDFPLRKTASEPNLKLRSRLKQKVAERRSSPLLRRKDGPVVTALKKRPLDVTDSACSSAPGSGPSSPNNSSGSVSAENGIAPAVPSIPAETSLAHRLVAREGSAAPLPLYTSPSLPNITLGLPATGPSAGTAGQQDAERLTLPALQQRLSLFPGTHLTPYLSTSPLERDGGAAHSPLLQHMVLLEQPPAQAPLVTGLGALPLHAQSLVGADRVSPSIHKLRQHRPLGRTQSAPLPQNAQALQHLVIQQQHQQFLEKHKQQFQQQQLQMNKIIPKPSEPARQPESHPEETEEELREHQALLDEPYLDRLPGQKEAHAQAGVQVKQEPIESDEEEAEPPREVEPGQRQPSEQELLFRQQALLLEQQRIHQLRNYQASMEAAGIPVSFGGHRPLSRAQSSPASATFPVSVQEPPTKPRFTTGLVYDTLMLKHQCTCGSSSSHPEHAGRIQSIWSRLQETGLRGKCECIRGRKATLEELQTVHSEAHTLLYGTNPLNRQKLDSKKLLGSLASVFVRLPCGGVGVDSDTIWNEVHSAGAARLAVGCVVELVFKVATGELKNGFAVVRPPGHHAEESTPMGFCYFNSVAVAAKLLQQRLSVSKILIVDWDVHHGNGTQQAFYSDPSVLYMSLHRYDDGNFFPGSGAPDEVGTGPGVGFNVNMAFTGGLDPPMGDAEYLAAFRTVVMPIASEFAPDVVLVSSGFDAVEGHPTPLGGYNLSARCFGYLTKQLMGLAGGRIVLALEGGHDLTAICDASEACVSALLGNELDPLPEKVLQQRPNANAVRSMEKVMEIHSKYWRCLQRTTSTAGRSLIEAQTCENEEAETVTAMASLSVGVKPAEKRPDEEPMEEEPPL

[5] = biological target: T3, Class 1 histone deacetylase (Homo sapiens) (UniProt Q13547+O15379+Q92769+Q9BY41); assay: Inhibition of class 1 histone deacetylase in human Cal27CisR cells assessed as increase in H3 histone acetylation at 1.5 uM incubated for 24 hrs by immunoblot analysis; assay type: cell-based
How it was run: (§1)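 Cal27 and Cal27CisR cells incubated 24 h with vehicle or with inhibitor at 1.5, 3 or 5 µM. Western blot for α-tubulin, acetyl-α-tubulin and acetyl-histone H3.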

CAL-27 [6] = assay: Induction of apoptosis in human CAL27 cells assessed as increase in caspase 3/7 activation at 0.4 uM incubated for 24 hrs by Hoechst 33342 staining based fluorescence assay; assay type: functional, cell-based
[7] = biological target: T3, Class 1 histone deacetylase (Homo sapiens); assay: Inhibition of class 1 histone deacetylase in human CAL27 cells assessed as increase in H3 histone acetylation at 1.5 uM incubated for 24 hrs by immunoblot analysis; assay type: cell-based; details: CAL-27; how it was run: as §1
[8] = biological target: T4, Protein deacetylase HDAC6 (Homo sapiens) (UniProt Q9UBN7); assay: Inhibition of HDAC6 in human Cal27CisR cells assessed as increase in acetylated alpha-tubulin at 1.5 uM incubated for 24 hrs by immunoblot analysis; assay type: cell-based; how it was run: as §1
T4 sequence (whole entry): T2 sequence (Q9UBN7 whole entry)

[9] = biological target: T4, Protein deacetylase HDAC6 (Homo sapiens); assay: Inhibition of HDAC6 in human CAL27 cells assessed as increase in acetylated alpha-tubulin at 1.5 uM incubated for 24 hrs by immunoblot analysis; assay type: cell-based; details: CAL-27; how it was run: as §1
[10] = Potentiation of cisplatin-induced cytotoxicity against human Cal27CisR cells assessed as shift factor by measuring ratio of cisplatin IC50 to cisplatin IC50 in presence of compound at 0.8 uM incubated for 72 hrs followed by cisplatin addition and measured after 72 hrs by MTT assay; assay type: functional
How it was run: (§2)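 MTT shift assay. Cal27 cells received HDACi at 0.2, 0.4 or 1.4 µM; Cal27CisR cells received 0.8 or 6 µM. Cells were incubated 72 h with a cisplatin range. Shift factor = cisplatin IC50 alone / cisplatin IC50 with HDACi, significance by t-test (p<0.05). Pooled mean of ≥3 experiments, each in triplicate.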

CAL-27 [11] = assay: Potentiation of cisplatin-induced apoptosis in human CAL27 cells assessed as increase in caspase 3/7 activation at 0.4 uM incubated for 24 hrs followed by cisplatin addition by Hoechst 33342 staining based fluorescence assay; assay type: functional, cell-based
How it was run: (§3)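 Cal27 cells pretreated with HDACi at 0.4, 0.8 or 2.8 µM, then 24 h more with 3 µM cisplatin. Cal27CisR cells pretreated at 0.8 or 8 µM, then 24 h with 25 µM cisplatin. 100 µM cisplatin as positive control. Active caspase 3/7 imaged by green fluorescence, nuclei counterstained with Hoechst 33342 (blue).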

Homo sapiens [12] = organism: Homo sapiens; assay: Potentiation of cisplatin-induced apoptosis in human Cal27CisR cells assessed as increase in caspase 3/7 activation at 0.8 uM incubated for 24 hrs followed by cisplatin addition by Hoechst 33342 staining based fluorescence assay; assay type: functional, cell-based; how it was run: as §3
CAL-27 [13] = assay: Potentiation of cisplatin-induced cytotoxicity against human CAL27 cells assessed as shift factor by measuring ratio of cisplatin IC50 to cisplatin IC50 in presence of compound at 0.2 uM incubated for 72 hrs followed by cisplatin addition and measured after 72 hrs by MTT assay; assay type: functional; how it was run: as §2
Homo sapiens [14] = organism: Homo sapiens; assay: Induction of apoptosis in human Cal27CisR cells assessed as increase in caspase 3/7 activation at 0.8 uM incubated for 24 hrs by Hoechst 33342 staining based fluorescence assay; assay type: functional, cell-based
Homo sapiens [15] = organism: Homo sapiens; assay: Induction of apoptosis in human Cal27CisR cells assessed as increase in caspase 3/7 activation at 8 uM incubated for 24 hrs by Hoechst 33342 staining based fluorescence assay; assay type: functional, cell-based
[16] = biological target: T4, Protein deacetylase HDAC6 (Homo sapiens); assay: Inhibition of HDAC6 in human CAL27 cells assessed as increase in acetylated alpha-tubulin at 5 uM incubated for 24 hrs by immunoblot analysis; assay type: cell-based; details: CAL-27; how it was run: as §1
CAL-27 [17] = assay: Induction of apoptosis in human CAL27 cells assessed as increase in caspase 3/7 activation at 2.8 uM incubated for 24 hrs by Hoechst 33342 staining based fluorescence assay; assay type: functional, cell-based
[18] = Potentiation of cisplatin-induced cytotoxicity against human Cal27CisR cells assessed as shift factor by measuring ratio of cisplatin IC50 to cisplatin IC50 in presence of compound at 6 uM incubated for 72 hrs followed by cisplatin addition and measured after 72 hrs by MTT assay; assay type: functional; how it was run: as §2
[19] = biological target: T3, Class 1 histone deacetylase (Homo sapiens); assay: Inhibition of class 1 histone deacetylase in human CAL27 cells assessed as increase in H3 histone acetylation at 5 uM incubated for 24 hrs by immunoblot analysis; assay type: cell-based; details: CAL-27; how it was run: as §1
Homo sapiens [20] = organism: Homo sapiens; assay: Potentiation of cisplatin-induced apoptosis in human Cal27CisR cells assessed as increase in caspase 3/7 activation at 8 uM incubated for 24 hrs followed by cisplatin addition by Hoechst 33342 staining based fluorescence assay; assay type: functional, cell-based; how it was run: as §3
CAL-27 [21] = assay: Potentiation of cisplatin-induced cytotoxicity against human CAL27 cells assessed as shift factor by measuring ratio of cisplatin IC50 to cisplatin IC50 in presence of compound at 1.4 uM incubated for 72 hrs followed by cisplatin addition and measured after 72 hrs by MTT assay; assay type: functional; how it was run: as §2
[22] = biological target: T4, Protein deacetylase HDAC6 (Homo sapiens); assay: Inhibition of HDAC6 in human Cal27CisR cells assessed as increase in acetylated alpha-tubulin at 5 uM incubated for 24 hrs by immunoblot analysis; assay type: cell-based; how it was run: as §1
CAL-27 [23] = assay: Potentiation of cisplatin-induced apoptosis in human CAL27 cells assessed as increase in caspase 3/7 activation at 2.8 uM incubated for 24 hrs followed by cisplatin addition by Hoechst 33342 staining based fluorescence assay; assay type: functional, cell-based; how it was run: as §3
[24] = biological target: T3, Class 1 histone deacetylase (Homo sapiens); assay: Inhibition of class 1 histone deacetylase in human Cal27CisR cells assessed as increase in H3 histone acetylation at 5 uM incubated for 24 hrs by immunoblot analysis; assay type: cell-based; how it was run: as §1
CAL-27 [25] = assay: Induction of apoptosis in human CAL27 cells assessed as increase in caspase 3/7 activation at 0.8 uM incubated for 24 hrs by Hoechst 33342 staining based fluorescence assay; assay type: functional, cell-based
CAL-27 [26] = assay: Potentiation of cisplatin-induced cytotoxicity against human CAL27 cells assessed as shift factor by measuring ratio of cisplatin IC50 to cisplatin IC50 in presence of compound at 0.4 uM incubated for 72 hrs followed by cisplatin addition and measured after 72 hrs by MTT assay; assay type: functional; how it was run: as §2
CAL-27 [27] = assay: Potentiation of cisplatin-induced apoptosis in human CAL27 cells assessed as increase in caspase 3/7 activation at 0.8 uM incubated for 24 hrs followed by cisplatin addition by Hoechst 33342 staining based fluorescence assay; assay type: functional, cell-based; how it was run: as §3

SMILES	Ki (Histone deacetylase 8) [µM]	IC50 (Histone deacetylase [1]) [µM]	IC50 (A2780) [µM]	IC50 (Histone deacetylase [2]) [µM]	Ki [3] [µM]	IC50 (CAL-27 [4]) [µM]	Ki (Histone deacetylase 2) [µM]	Ki (Histone deacetylase 4) [µM]	also measured
O=C(CCCCCONC(=O)c1cc(Br)cc(Br)c1)NO	4.44	1.8	10.2	1.65	0.12	3.63	0.21	31.8	–
O=C(CCCCCONC(=O)c1cc(I)cc(I)c1I)NO	10	9.4	64	7.2	0.33	45	1.33	> 100	–
CC(C)(C)c1cc(C(=O)NOCCCCCC(=O)NO)cc(C(C)(C)C)c1	28.1	1.3	1.55	0.93	2.15	1	1.57	> 100	–
O=C(CCCCCONC(=O)c1cc(F)cc(F)c1)NO	14.7	3.77	13.7	3.79	0.1	7.98	0.58	> 100	–
COc1cc(OC)cc(C(=O)NOCCCCCC(=O)NO)c1	5.69	0.45	0.89	0.83	0.03	0.72	0.06	49.2	inhibition [5]: Active; Activity (CAL-27 [6]): Active; inhibition [7]: Active; inhibition [8]: Active; inhibition [9]: Active; PF [10]: 12.8; Activity (CAL-27 [11]): Active; Activity (Homo sapiens [12]): Active; PF (CAL-27 [13]): 3.79; Activity (Homo sapiens [14]): Active
O=C(CCCCCONC(=O)c1cc(C(F)(F)F)cc(C(F)(F)F)c1)NO	4.9	10.56	30.5	11	0.56	15.8	0.55	83.7	–
COc1cc(C(=O)NOCCCCCC(=O)NO)cc(OC)c1OC	6.4	1.48	13.8	1.18	0.06	3.07	0.09	93.1	Activity (Homo sapiens [15]): Active; inhibition [16]: Active; Activity (CAL-27 [17]): Active; PF [18]: 7.73; inhibition [19]: Active; Activity (Homo sapiens [20]): Active; PF (CAL-27 [21]): 1.95; inhibition [22]: Active; Activity (CAL-27 [23]): Active; inhibition [24]: Active
Cc1cc(C)cc(C(=O)NOCCCCC(=O)NO)c1	22.3	3.36	9.34	4.24	0.42	8.67	0.37	> 100	–
O=C(CCCCCONC(=O)c1c(Cl)cncc1Cl)NO	18.9	12.7	68.4	14.5	0.35	28.1	1.36	> 100	–
Cc1cc(C)cc(C(=O)NOCCCCCC(=O)NO)c1	4.81	0.55	0.97	0.17	0.05	0.76	0.08	> 100	inhibition [5]: Active; Activity (CAL-27 [25]): Active; PF (CAL-27 [26]): 3; inhibition [7]: Active; inhibition [8]: Active; inhibition [9]: Active; PF [10]: 8.36; Activity (Homo sapiens [12]): Active; Activity (Homo sapiens [14]): Active; Activity (CAL-27 [27]): Active
